ChEMBL document CHEMBL1149161, “Design, synthesis, and biological evaluation of substituted 2-cyclohexyl-4-phenyl-1H-imidazoles: potent and selective neuropeptide Y Y5-receptor antagonists” (J Med Chem, 2004)

Legend:
[1] = Inhibition of […] binding to recombinant human chimeric NPY5/NPY1 receptor expressed in Sf9 cells
How it was run: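 Membranes from Sf9 cells expressing the human chimeric NPY5/NPY1 receptor, in 50 mM Tris-HCl pH 7.4 with 5 mM KCl, 120 mM NaCl, 2 mM CaCl2, 1 mM MgCl2 and 0.1% BSA. Membranes (5–50 µg) competed against 0.050 nM porcine [125I]PYY for 2 h at room temperature. Nonspecific binding was defined with 1 µM human NPY. Filtration and gamma counting followed; Ki came from a Hill fit; mean of n = 2-3 ± SEM.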

[2] = Oral half life of the compound; assay type: ADME, organism-based; conditions: in vivo
How it was run: (§1)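 Sprague–Dawley rats received a single 20 mg/kg oral gavage dose in 20% vitamin E/water (n = 3). Blood was sampled from predose to 24 h. Heparinized plasma was precipitated with acetonitrile and analyzed by LC. Bioavailability was set against a 3 mg/kg iv dose (n = 2).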

[3] = Plasma clearance of the compound; assay type: ADME, organism-based
How it was run: (§2)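 Sprague–Dawley rats received a single 3 mg/kg iv catheter dose in 50% PEG/water (n = 2). Blood was sampled at predose and from 5 min to 24 h. Heparinized plasma was precipitated with acetonitrile and analyzed by LC.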

[4] = Volume of distribution at steady state; assay type: ADME, organism-based; conditions: in vivo; read-out: Vss; how it was run: as §2
[5] = Maximum plasma concentration after oral dosing in rat; assay type: ADME, organism-based; parameters: route oral; how it was run: as §1
[6] = test system: Rattus norvegicus; assay: Oral bioavailability after peroral administration in rats; assay type: organism-based; how it was run: as §1
[7] = test system: COS-7; assay: Percentage block at hERG Voltage-gated potassium channel (subunit Kv11.1) expressed in COS7 cells by electrophysiological whole cell assay (300 nM); assay type: cell-based; conditions: Homo sapiens

| Compound | Ki [1] [nM] | also measured |
| --- | --- | --- |
| O=C(NS(=O)(=O)c1ccccc1)[C@H]1CC[C@H](c2nc(-c3cccc(C(F)(F)F)c3)c[nH]2)CC1 | 31 | – |
| COCCNC(=O)[C@H]1CC[C@H](c2nc(-c3cccc(C(F)(F)F)c3)c[nH]2)CC1 | 99 | – |
| CC(=O)NNC(=O)[C@H]1CC[C@H](c2nc(-c3cccc(C(F)(F)F)c3)c[nH]2)CC1 | 1.4 | – |
| C[C@H](O)CNC(=O)[C@H]1CC[C@H](c2nc(-c3cccc(C(F)(F)F)c3)c[nH]2)CC1 | 31 | – |
| CC(=O)CNC(=O)[C@H]1CC[C@H](c2nc(-c3cccc(Br)c3)c[nH]2)CC1 | 10 | – |
| NCCNC(=O)[C@H]1CC[C@H](c2nc(-c3cccc(C(F)(F)F)c3)c[nH]2)CC1 | 915 | – |
| CC(C)(CO)NC(=O)[C@H]1CC[C@H](c2nc(-c3cccc(C(F)(F)F)c3)c[nH]2)CC1 | 2.8 | half-life [2]: 13 h; clearance [3]: 50 mL/min/kg; Vd [4]: 6 L/kg; Cmax [5]: 714 ng/mL; bioavailability [6]: 36% |
| O=C(NCCCO)[C@H]1CC[C@H](c2nc(-c3cccc(C(F)(F)F)c3)c[nH]2)CC1 | 185 | – |
| O=S(=O)(NC[C@H]1CC[C@H](c2nc(-c3cccc(C(F)(F)F)c3)c[nH]2)CC1)c1ccccc1 | 0.2 | inhibition [7]: 87% |
| CN(C[C@H]1CC[C@H](c2nc(-c3cccc(C(F)(F)F)c3)c[nH]2)CC1)S(=O)(=O)c1ccccc1 | 1.3 | inhibition [7]: 85% |
| C[C@@H](O)CNC(=O)[C@H]1CC[C@H](c2nc(-c3cccc(C(F)(F)F)c3)c[nH]2)CC1 | 8 | – |
| FC(F)(F)c1cccc(-c2c[nH]c(-c3ccccc3)n2)c1 | 2.5 | – |
| O=C(NCCO)[C@H]1CC[C@H](c2nc(-c3cccc(C(F)(F)F)c3)c[nH]2)CC1 | 11 | – |
| FC(F)(F)c1cccc(-c2c[nH]c(C3CCCCC3)n2)c1 | 6 | – |
